Among the data in ChEMBL document CHEMBL2412961, “CD4 mimics as HIV entry inhibitors: lead optimization studies of the aromatic substituents” (Bioorg Med Chem, 2013) are IC50, Activity and CC50 values, retold here.

The subject of data set [1] is Human immunodeficiency virus 1. In words: Antiviral activity against Human immunodeficiency virus 1 R5 primary isolate YTA48P infected in CCR5-expressing human PM1 cells assessed as inhibition of virus-induced cytopathogenicity after 7 days by WST8 assay. Type of data set: functional, organism-based. The conditions noted are these: PM1, 168 h. The procedure, abridged: (§1)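 PM1/CCR5 cells were infected with the HIV-1 R5 primary isolate YTA, or mock-infected for cytotoxicity, and incubated with compound at 37 °C for 7 days. Viability was read by WST-8 (Cell Counting Kit-8). IC50 is the concentration giving 50% protection from virus-induced cytopathogenicity. CC50 is the concentration giving 50% loss of viability in mock-infected cells. Assays were run in duplicate or triplicate.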

Data set [2] concerns PM1. In words: Induction of conformational change in human immunodeficiency virus 1 JR-FL R5 subtype B gp120 infected in human PM1 cells assessed as increase in binding affinity to monoclonal antibody 4C11 at 100 uM after 15 mins by FACS analysis. Type of data set: cell-based. The procedure, abridged: (§2)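 PM1 cells chronically infected with JR-FL (R5, subtype B) were pre-incubated with CD4 mimic for 15 min, with sCD4 at 0.5 µg/mL as reference. They were then incubated with CD4i mAb 4C11 at 4 °C for 15 min, washed with PBS and stained with FITC anti-human IgG. Flow cytometry read the 4C11 mean fluorescence intensity on gated PM1 cells, with anti-CD19 as control antibody. There were at least two independent experiments.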
(In flow cytometry, cells or beads pass a laser one at a time.)

The nature of data set [3]: Cytotoxicity against CCR5-expressing human PM1 cells assessed as reduction of cell viability after 7 days by WST8 assay. Type of data set: cell-based. The procedure, abridged: as §1
A general note: Tetrazolium dyes change colour on reduction, which living cells bring about.

For data set [4], the system named is PM1. In words: Induction of conformational change in human immunodeficiency virus 1 JR-FL R5 subtype B gp120 infected in human PM1 cells assessed as increase in binding affinity to monoclonal antibody 4C11 at 25 to 100 uM after 15 mins by FACS analysis. Type of data set: cell-based. The procedure, abridged: as §2

The source made the active and inactive calls. The rule behind the calls is not given here.

`O=C(Nc1ccc(Cl)cc1)C(=O)NC1CC2(CCCCC2)NC2(CCCCC2)C1` (stereo not given): in data set [1], the IC50 – broadly, the concentration at which inhibition is half-maximal – stood at 0.43 µM.
On to `Cc1ccc(NC(=O)C(=O)NC2CC(C)(C)NC(C)(C)C2)cc1F`, for which, in data set [2], the result was Active. Also, in data set [3], the CC50 (in general, the concentration that lowers cell viability or growth by half) at 168 h amounted to 110 µM. In addition, the IC50 in data set [1] stood at 2.8 µM.
Taken in the same sequence, the figures for `CC1(C)CC(NC(=O)C(=O)Nc2ccc(Cl)c(F)c2)CC(C)(C)N1` were “Active”, 94 µM and 0.32 µM.
With `Cc1cc(NC(=O)C(=O)NC2CC(C)(C)NC(C)(C)C2)ccc1Cl`, the result in data set [2] was Active. Besides, the CC50 at 168 h in data set [3] turned out to be 38 µM. In addition, the IC50 in data set [1] is 3.3 µM.
Taken in the same sequence, the figures for `Cc1ccc(NC(=O)C(=O)NC2CC3(CCCCC3)NC3(CCCCC3)C2)cc1F` (stereo not given) were “Active”, 91 µM and 0.54 µM.
Taken in the same sequence, the figures for `Cc1ccc(NC(=O)C(=O)NC2CC(C)(C)NC(C)(C)C2)cc1Cl` were “Active”, 62 µM and 3.2 µM.
For `Cc1cc(NC(=O)C(=O)NC2CC3(CCCCC3)NC3(CCCCC3)C2)ccc1Cl` (stereo not given) the same measures were “Active”, 15 µM and 2.6 µM.
Consider `Cc1ccc(NC(=O)C(=O)NC2CC3(CCCCC3)NC3(CCCCC3)C2)cc1Br` (stereo not given), for which the outcome in data set [2] was Active. Further, the CC50 at 168 h in data set [3] was 11 µM. The IC50 in data set [1] turned out to be 3.2 µM.
On to `CC1(C)CC(NC(=O)C(=O)Nc2ccc(Cl)c(Cl)c2)CC(C)(C)N1`, for which the result in data set [2] was Active. Besides, the CC50 at 168 h in data set [3] was 36 µM. Further, in data set [1], the IC50 stood at 4.1 µM.
Turning to `Cc1ccc(NC(=O)C(=O)NC2CC(C)(C)NC(C)(C)C2)cc1Br`, the result in data set [2] was Active. For the same compound, the CC50 at 168 h in data set [3] stood at 32 µM. The IC50 in data set [1] was greater than 10 µM.
In the case of `O=C(Nc1ccc(Cl)c(Cl)c1)C(=O)NC1CC2(CCCCC2)NC2(CCCCC2)C1` (stereo not given), the result in data set [2] was Active. Moreover, in data set [3], the CC50 at 168 h was 11 µM. For the same compound, the IC50 in data set [1] was 0.62 µM.
Take `O=C(Nc1ccc(Cl)c(F)c1)C(=O)NC1CC2(CCCCC2)NC2(CCCCC2)C1` (stereo not given): the result in data set [2] and in data set [4] was Active. Moreover, the CC50 at 168 h in data set [3] worked out at 11 µM. Further, the IC50 in data set [1] was determined as 0.23 µM.
Consider `Cc1ccc(NC(=O)C(=O)NC2CC3(CCCCC3)NC3(CCCCC3)C2)cc1Cl` (stereo not given), for which the result in data set [2] was Active. Further, in data set [3], the CC50 at 168 h amounted to 11 µM. Besides, in data set [1], the IC50 amounted to 6.2 µM.
For the compound `CC1(C)CC(NC(=O)C(=O)Nc2ccc(Cl)cc2)CC(C)(C)N1`, in data set [1], the IC50 was determined as 0.61 µM.
For the compound `Cc1ccc(NC(=O)C(=O)NC2CC(C)(C)NC(C)(C)C2)cc1`, in data set [1], the IC50 turned out to be 9 µM.
